Measurements from ChEMBL document CHEMBL2390917, “Synthesis and biological evaluation of 2-(5-methyl-4-phenyl-2-oxopyrrolidin-1-yl)-acetamide stereoisomers as novel positive allosteric modulators of sigma-1 receptor” (Bioorg Med Chem, 2013).
The source made the active and inactive calls. The calls are words filed in the database; no cut-off is given here.

Tests used:
[1] = biological target: Endothelin receptor type B (Homo sapiens) (UniProt P24530); assay: Binding affinity to human ETB receptor at 10 uM by radioligand displacement assay relative to control
[2] = biological target: D(1B) dopamine receptor (Homo sapiens) (UniProt P21918); assay: Binding affinity to human dopamine D5 receptor at 10 uM by radioligand displacement assay relative to control
[3] = biological target: D(3) dopamine receptor (Homo sapiens) (UniProt P35462); assay: Binding affinity to human dopamine D3 receptor at 10 uM by radioligand displacement assay relative to control
[4] = biological target: Gastrin/cholecystokinin type B receptor (Homo sapiens) (UniProt P32239); assay: Binding affinity to human CCK2 receptor at 10 uM by radioligand displacement assay relative to control
[5] = biological target: D(1A) dopamine receptor (Homo sapiens) (UniProt P21728); assay: Binding affinity to human dopamine D1 receptor at 10 uM by radioligand displacement assay relative to control
[6] = biological target: Type-2 angiotensin II receptor (Homo sapiens) (UniProt P50052); assay: Binding affinity to human angiotensin AT2 receptor at 10 uM by radioligand displacement assay relative to control
[7] = biological target: Adrenergic receptor alpha-2 (Homo sapiens) (UniProt P08913+P18825+P18089); assay: Binding affinity to human adrenergic alpha2 receptor at 10 uM by radioligand displacement assay relative to control
[8] = biological target: Sigma non-opioid intracellular receptor 1 (Homo sapiens, UniProt Q99720); assay: Binding affinity to sigma 1 receptor (unknown origin) at 10 uM by radioligand displacement assay
[9] = test system: Mus musculus; assay: Toxicity in ip dosed ICR mouse assessed as effect on motor performance measured within 30 secs by chimney test; assay type: organism-based; conditions: in vivo, 0.5 min
[10] = test system: Mus musculus; assay: Toxicity in ICR mouse assessed as effect on locomotor activity measured moved distance per 4 mins at 100 mg/kg, ip after 240 mins by open field test (reference value: 398 70 cm); assay type: organism-based; design: dose 100 mg/kg, route intraperitoneal; conditions: in vivo
[11] = test system: Mus musculus; assay: Toxicity in ICR mouse assessed as effect on locomotor activity measured moved distance per 4 mins at 10 mg/kg, ip after 240 mins by open field test (reference value: 398 70 cm); assay type: organism-based; design: dose 10 mg/kg, route intraperitoneal; conditions: in vivo
[12] = test system: Mus musculus; assay: Toxicity in ICR mouse assessed as effect on locomotor activity measured moved distance per 4 mins at 100 mg/kg, ip after 120 mins by open field test (reference value: 578 126 cm); assay type: organism-based; design: dose 100 mg/kg, route intraperitoneal; conditions: in vivo
[13] = test system: Mus musculus; assay: Toxicity in ICR mouse assessed as effect on locomotor activity measured moved distance per 4 mins at 10 mg/kg, ip after 30 mins by open field test (reference value: 1124 121 cm); assay type: organism-based; design: dose 10 mg/kg, route intraperitoneal; conditions: in vivo
[14] = biological target: Sigma non-opioid intracellular receptor 1 (Rattus norvegicus) (UniProt Q9R0C9); assay: Positive allosteric modulation of Wistar rat sigma 1 receptor assessed as increase in electrically-stimulated vas deferens contraction at 10 uM after 10 mins
Outline: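 Isolated rat vas deferens, proximal ~15 mm segments, in K-H buffer at 32 °C gassed […], with 1.0 g passive tension and a 60 min adaptation. Field-stimulated at 0.1 Hz, 1 ms, 50 V. Cumulative PRE-084 (1–100 µM) was given, then washout and a 30 min rest. Test compound 10 µM was added for 10 min before cumulative PRE-084. Response is % increase over baseline amplitude; n=6, mean ± SEM, paired t-test.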

[15] = organism: Homo sapiens; assay: Binding affinity to sodium channel site 2 (unknown origin) at 10 uM by radioligand displacement assay relative to control
[16] = biological target: 5-hydroxytryptamine receptor 2C (Homo sapiens) (UniProt P28335); assay: Binding affinity to human 5-HT2C receptor at 10 uM by radioligand displacement assay relative to control
[17] = biological target: Peroxisome proliferator-activated receptor gamma (Homo sapiens) (UniProt P37231); assay: Binding affinity to human PPARgamma receptor at 10 uM by radioligand displacement assay relative to control
[18] = biological target: Vasoactive intestinal polypeptide receptor 1 (Homo sapiens) (UniProt P32241); assay: Binding affinity to human VPAC1 receptor at 10 uM by radioligand displacement assay relative to control
[19] = biological target: Neuromedin-K receptor (Homo sapiens) (UniProt P29371); assay: Binding affinity to human NK3 receptor at 10 uM by radioligand displacement assay relative to control
[20] = biological target: Melatonin receptor type 1A (Homo sapiens) (UniProt P48039); assay: Binding affinity to human ML1A receptor at 10 uM by radioligand displacement assay relative to control
[21] = biological target: Melanocortin receptor 4 (Homo sapiens) (UniProt P32245); assay: Binding affinity to human MC4 receptor at 10 uM by radioligand displacement assay relative to control
[22] = biological target: C-C chemokine receptor type 1 (Homo sapiens) (UniProt P32246); assay: Binding affinity to human CCR1 at 10 uM by radioligand displacement assay relative to control
Sequence of C-C chemokine receptor type 1 (Homo sapiens) (P32246 whole entry): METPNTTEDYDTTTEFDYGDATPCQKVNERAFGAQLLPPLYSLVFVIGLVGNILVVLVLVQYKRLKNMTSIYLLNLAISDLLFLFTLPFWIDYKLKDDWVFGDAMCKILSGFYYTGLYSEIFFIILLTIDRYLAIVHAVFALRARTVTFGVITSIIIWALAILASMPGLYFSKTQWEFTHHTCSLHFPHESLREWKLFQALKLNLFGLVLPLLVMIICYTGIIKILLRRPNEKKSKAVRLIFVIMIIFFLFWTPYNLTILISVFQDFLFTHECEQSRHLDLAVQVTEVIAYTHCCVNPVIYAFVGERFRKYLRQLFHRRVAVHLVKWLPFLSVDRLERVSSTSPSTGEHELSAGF

Sequence of 5-hydroxytryptamine receptor 2C (Homo sapiens) (P28335 whole entry): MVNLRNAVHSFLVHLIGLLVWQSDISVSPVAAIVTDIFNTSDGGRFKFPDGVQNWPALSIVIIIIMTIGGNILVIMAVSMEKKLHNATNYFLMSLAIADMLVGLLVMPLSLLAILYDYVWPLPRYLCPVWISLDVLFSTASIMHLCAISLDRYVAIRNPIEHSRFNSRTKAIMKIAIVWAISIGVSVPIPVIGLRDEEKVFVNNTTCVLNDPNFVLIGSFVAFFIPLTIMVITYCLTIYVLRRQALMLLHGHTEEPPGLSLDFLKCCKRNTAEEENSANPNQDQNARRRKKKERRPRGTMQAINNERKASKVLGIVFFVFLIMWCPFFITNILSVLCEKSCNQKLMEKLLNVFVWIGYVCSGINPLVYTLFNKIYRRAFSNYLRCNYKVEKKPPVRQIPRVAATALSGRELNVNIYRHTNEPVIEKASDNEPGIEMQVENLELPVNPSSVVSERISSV
Sequence of Neuromedin-K receptor (Homo sapiens) (P29371 whole entry): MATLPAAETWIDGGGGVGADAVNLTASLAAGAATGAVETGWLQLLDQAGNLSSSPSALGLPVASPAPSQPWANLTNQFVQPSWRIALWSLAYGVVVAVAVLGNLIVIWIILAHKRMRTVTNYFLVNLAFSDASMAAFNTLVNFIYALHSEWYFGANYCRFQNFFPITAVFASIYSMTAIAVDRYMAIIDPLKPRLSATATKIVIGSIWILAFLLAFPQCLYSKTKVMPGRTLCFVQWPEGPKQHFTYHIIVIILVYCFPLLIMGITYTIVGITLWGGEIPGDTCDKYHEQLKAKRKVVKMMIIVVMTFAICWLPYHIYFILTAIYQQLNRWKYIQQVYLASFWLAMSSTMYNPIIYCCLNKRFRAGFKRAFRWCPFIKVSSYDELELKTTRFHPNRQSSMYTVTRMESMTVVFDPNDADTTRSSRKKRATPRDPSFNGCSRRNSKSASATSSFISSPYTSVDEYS
Sequence of Gastrin/cholecystokinin type B receptor (Homo sapiens) (P32239 whole entry): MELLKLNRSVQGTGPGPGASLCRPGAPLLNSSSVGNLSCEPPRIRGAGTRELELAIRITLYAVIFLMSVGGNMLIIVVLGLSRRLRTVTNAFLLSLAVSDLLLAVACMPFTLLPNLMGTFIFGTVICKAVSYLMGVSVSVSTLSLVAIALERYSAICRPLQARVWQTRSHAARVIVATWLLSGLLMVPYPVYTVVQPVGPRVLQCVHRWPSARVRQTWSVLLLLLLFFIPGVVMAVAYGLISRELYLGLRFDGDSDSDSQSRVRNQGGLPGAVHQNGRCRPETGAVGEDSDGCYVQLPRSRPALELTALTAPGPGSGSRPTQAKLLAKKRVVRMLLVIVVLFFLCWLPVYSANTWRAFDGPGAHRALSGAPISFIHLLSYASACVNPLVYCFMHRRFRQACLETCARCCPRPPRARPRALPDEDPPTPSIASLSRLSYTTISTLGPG
Sequence of Melanocortin receptor 4 (Homo sapiens) (P32245 whole entry): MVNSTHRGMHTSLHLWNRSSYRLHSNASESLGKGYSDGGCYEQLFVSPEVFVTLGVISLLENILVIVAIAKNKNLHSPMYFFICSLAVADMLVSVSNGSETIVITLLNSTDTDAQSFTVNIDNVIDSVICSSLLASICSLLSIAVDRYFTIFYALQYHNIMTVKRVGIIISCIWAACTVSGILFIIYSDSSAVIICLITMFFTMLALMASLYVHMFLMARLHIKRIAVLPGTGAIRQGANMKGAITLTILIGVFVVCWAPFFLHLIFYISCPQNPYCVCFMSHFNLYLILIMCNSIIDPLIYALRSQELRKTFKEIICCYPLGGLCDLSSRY
Sequence of Peroxisome proliferator-activated receptor gamma (Homo sapiens) (P37231 whole entry): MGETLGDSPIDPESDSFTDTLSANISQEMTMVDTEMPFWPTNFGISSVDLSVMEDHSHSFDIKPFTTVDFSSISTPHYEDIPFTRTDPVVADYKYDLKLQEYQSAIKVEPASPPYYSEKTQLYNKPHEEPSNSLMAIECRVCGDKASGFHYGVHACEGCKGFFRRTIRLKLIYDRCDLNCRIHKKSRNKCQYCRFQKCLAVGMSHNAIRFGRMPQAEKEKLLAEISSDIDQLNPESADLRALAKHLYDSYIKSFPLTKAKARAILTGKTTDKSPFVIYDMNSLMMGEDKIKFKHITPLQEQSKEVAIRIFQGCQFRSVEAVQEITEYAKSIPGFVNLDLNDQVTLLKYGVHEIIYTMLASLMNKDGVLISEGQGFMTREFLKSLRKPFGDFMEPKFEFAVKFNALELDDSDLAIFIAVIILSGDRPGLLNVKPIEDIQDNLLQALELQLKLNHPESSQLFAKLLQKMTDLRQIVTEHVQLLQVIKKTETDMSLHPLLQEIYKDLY
Sequence of Endothelin receptor type B (Homo sapiens) (P24530 whole entry): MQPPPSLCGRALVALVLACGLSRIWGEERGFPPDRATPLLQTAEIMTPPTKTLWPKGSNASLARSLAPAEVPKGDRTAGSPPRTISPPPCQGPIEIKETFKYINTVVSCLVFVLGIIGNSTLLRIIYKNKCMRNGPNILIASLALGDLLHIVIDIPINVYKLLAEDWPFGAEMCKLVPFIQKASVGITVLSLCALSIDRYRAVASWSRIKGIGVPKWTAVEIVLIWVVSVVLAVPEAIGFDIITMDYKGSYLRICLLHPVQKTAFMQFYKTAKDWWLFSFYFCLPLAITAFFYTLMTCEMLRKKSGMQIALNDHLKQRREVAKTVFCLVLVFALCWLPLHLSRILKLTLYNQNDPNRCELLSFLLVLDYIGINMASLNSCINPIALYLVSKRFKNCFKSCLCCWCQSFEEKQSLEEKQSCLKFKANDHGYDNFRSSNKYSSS
Sequence of Vasoactive intestinal polypeptide receptor 1 (Homo sapiens) (P32241 whole entry): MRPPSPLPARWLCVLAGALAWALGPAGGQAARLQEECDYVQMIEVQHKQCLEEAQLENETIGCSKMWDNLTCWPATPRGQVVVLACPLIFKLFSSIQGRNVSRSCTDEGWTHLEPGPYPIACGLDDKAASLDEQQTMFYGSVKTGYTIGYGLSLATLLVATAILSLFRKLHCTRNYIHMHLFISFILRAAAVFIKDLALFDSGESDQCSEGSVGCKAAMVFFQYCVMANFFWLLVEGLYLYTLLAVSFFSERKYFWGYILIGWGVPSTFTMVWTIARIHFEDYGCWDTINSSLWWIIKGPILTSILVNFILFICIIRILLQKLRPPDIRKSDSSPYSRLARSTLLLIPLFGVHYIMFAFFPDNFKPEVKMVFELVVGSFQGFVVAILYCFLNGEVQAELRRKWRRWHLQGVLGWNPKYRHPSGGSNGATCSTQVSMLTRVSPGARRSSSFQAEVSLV
Sequence of Sigma non-opioid intracellular receptor 1 (Q99720 whole entry): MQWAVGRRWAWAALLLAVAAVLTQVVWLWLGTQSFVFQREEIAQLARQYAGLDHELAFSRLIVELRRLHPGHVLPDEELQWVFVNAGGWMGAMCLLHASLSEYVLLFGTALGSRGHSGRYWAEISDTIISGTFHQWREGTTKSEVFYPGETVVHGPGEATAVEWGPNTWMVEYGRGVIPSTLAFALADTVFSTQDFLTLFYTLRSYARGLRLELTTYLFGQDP
Sequence of D(1A) dopamine receptor (Homo sapiens) (P21728 whole entry): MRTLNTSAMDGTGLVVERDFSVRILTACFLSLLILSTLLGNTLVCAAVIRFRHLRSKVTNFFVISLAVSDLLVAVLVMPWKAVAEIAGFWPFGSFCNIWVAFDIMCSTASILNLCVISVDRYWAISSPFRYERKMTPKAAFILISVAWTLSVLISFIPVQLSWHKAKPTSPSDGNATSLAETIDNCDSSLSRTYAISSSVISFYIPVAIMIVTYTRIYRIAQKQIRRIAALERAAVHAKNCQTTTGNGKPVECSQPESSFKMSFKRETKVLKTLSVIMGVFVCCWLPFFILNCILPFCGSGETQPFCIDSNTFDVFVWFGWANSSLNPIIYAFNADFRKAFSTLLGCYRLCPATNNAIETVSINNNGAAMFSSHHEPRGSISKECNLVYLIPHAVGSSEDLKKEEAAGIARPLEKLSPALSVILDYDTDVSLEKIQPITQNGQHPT
Sequence of D(1B) dopamine receptor (Homo sapiens) (P21918 whole entry): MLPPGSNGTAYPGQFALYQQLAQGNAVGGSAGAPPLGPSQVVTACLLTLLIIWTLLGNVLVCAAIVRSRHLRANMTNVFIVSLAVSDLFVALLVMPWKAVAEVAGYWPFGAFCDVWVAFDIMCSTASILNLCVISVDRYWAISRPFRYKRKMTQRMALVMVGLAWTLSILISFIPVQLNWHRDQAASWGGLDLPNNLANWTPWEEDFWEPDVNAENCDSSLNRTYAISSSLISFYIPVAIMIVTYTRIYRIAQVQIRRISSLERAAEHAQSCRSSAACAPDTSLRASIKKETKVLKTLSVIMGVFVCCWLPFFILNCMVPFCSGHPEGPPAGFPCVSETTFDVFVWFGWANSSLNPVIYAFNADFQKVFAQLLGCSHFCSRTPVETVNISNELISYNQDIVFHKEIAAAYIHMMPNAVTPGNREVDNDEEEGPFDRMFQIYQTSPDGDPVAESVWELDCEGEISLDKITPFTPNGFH
Sequence of Sigma non-opioid intracellular receptor 1 (Rattus norvegicus) (Q9R0C9 whole entry): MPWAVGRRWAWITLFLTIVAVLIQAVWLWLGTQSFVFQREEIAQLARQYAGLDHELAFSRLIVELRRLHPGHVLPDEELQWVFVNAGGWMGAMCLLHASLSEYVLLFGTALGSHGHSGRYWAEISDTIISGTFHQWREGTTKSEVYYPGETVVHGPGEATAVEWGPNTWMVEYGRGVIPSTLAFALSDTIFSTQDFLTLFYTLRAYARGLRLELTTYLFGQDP

`C[C@H]1[C@@H](c2ccccc2)CC(=O)N1CC(N)=O` showed an inhibition [1] of 2%, an inhibition [2] of -3% and an inhibition [3] of 7%. The inhibition [4] was 8%, the inhibition [5] was -6% and the inhibition [6] was -5%. The inhibition [7] was -2%, the Activity [8] was “inactive” and the ED50 [9] was 349 mg/kg. The Activity [10] was 458 cm, the Activity [11] was 359 cm and the Activity [12] was 470 cm. The Activity [13] was 1026 cm, the Activity [14] was “inactive” and the inhibition [15] was 5%. It also gave an inhibition [16] of -2%, an inhibition [17] of -9% and an inhibition [18] of -2%. The inhibition [19] was -7%, the inhibition [20] was -6% and the inhibition [21] was 4%. For the same molecule, the inhibition [22] was -5%.
